# What was measured:
# RPE-1 cells = experiment: Live cell imaging of metaphase duration; type: cell-based, human; conditions: Munesib-1 50 µM, Fift-IN and GW108X 25 µM
# KIF15-N700 = biological target: T1, KIF15-N700 (Homo sapiens, UniProt Q9NS87); experiment: Microtubule gliding assay; type: biochemical; conditions: 25 µM, singlicate
# T1 sequence (Q9NS87 1-700 limits assumed): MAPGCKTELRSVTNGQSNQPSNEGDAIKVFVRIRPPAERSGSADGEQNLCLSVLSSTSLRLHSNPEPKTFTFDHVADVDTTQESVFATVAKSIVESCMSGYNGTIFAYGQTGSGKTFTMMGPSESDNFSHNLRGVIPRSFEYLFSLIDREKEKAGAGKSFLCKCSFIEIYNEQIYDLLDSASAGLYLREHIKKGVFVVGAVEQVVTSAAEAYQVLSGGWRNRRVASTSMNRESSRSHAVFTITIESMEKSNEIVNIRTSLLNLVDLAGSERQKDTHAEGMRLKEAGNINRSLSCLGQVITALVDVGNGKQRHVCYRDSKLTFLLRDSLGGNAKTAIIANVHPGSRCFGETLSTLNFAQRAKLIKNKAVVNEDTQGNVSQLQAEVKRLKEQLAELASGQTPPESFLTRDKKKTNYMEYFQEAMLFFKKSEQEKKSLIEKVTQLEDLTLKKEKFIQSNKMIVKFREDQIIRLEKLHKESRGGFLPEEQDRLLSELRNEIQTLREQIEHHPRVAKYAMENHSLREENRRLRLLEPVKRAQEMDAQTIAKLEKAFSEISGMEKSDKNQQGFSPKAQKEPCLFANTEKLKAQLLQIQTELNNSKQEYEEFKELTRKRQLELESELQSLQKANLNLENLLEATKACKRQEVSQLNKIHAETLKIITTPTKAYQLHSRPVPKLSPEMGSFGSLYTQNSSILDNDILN
# Method in brief: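 His6-KIF15-N700 was expressed in High Five insect cells, then purified by Ni-NTA and Superdex 200 gel filtration. Microtubule gliding was imaged every 5 s for 1 min at 100×. Velocity was taken as distance travelled in 1 min, from ≥15 microtubules at each of three slide locations (n ≥ 50 per slide). Concentration-response curves used eight concentrations from 10 nM up to 30 or 100 µM, in triplicate. Single-point derivative tests used 25 µM.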
# KIRC-1 cells = experiment: Preanaphase spindle monopolarity, KIRC-1 cells; type: cell-based, human; conditions: 25 µM
# Method in brief: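 TP53–/– RPE-1 and KIRC-1 cells were grown in DMEM with 10% FBS, penicillin and streptomycin; KIRC-1 medium also contained 10 μM STLC. Cells on coverslips were treated overnight with increasing test-compound concentrations or DMSO. They were then methanol-fixed and stained for KIF15, tubulin and DNA. Preanaphase spindles were scored monopolar or bipolar, in triplicate with n = 100 per replicate (± SEM).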
# TP53–/– RPE-1 cells = experiment: STLC selection; type: cell-based, human; conditions: 24 d; 10 μM STLC; some cells acquired resistance and formed colonies
smiles,measurement,setting,value
"O=C1Nc2ccc(C(=O)c3ccco3)cc2/C1=C/c1cc(Cl)c(O)c(Cl)c1 [GW108X, reference compound]",metaphase duration (metaphase plate formation until anaphase onset),RPE-1 cells,significant increase in metaphase duration
"CSc1ncc2c(n1)-c1ccc(C(=O)O)cc1N(C)S2(=O)=O [M-201, 6-methyl-2-(methylthio)-6H-benzo[c]pyrimido[4,5-e][1,2]thiazine-8-carboxylic acid 5,5-dioxide]",% inhibition of KIF15 microtubule gliding activity,KIF15-N700,blocked KIF15 activity as effectively as Munesib-1
"CSc1ncc2c(n1)-c1ccc(C(=O)N3CCNCC3)cc1N(C)S2(=O)=O [M-205, (6-methyl-2-(methylthio)-5,5-dioxido-6H-benzo[c]pyrimido[4,5-e][1,2]thiazin-8-yl)(piperazin-1-yl)methanone]",monopolarity index compared with the parent compound,KIRC-1 cells,substantially increased the monopolarity index
"CSc1ncc2c(n1)-c1ccc(CO)cc1N(C)S2(=O)=O [M-206, 8-(hydroxymethyl)-6-methyl-2-(methylthio)-6H-benzo[c]pyrimido[4,5-e][1,2]thiazine 5,5-dioxide]",% inhibition of KIF15 microtubule gliding activity,KIF15-N700,blocked KIF15 activity as effectively as Munesib-1
"N[C@@H](CSC(c1ccccc1)(c1ccccc1)c1ccccc1)C(=O)O [STLC, S-trityl-L-cysteine]",cell killing by STLC alone,TP53–/– RPE-1 cells,killed the majority

# — PMC9727797 (Molecular Biology of the Cell, 2022)
